In PMC6953265 (Molecular imaging and biology, 2019):
Several values for one entry are separate records, joined by “and”; a condition that tells them apart may be missing. Equal values may be shown once. Read-outs that look alike come from different tables or passages of the source. One block for each compound: values may come before it.

How the values were obtained:
TSPO [1] = target: T1, TSPO (Rattus norvegicus, UniProt P16257); conditions: earlier study; cited from earlier work
TSPO [2] = target: T1, TSPO; type: binding; conditions: C6 glioma cell lysate; for IC50: read-out: TSPO binding affinity (IC50), competition with [^3H]PK 11195 (0.6 nM), 2 h at 25 °C
In short: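 C6 cells PBS-washed, then freeze-thawed three times in lysis buffer (5.0 mM HEPES, mannitol, sucrose, benzamidine, MgCl2, pH 7.4); lysate 0.5 mg/ml. Lysate incubated with [3H]PK 11195 (final 0.6 nM) and test compound (10−5 to 10−14 M), 2 h, 25 °C. Rapid filtration onto polyethylenimine-presoaked filters, scintillation counting. IC50 fitted in triplicate; fold values are IC50 ratios.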

TSPO [3] = target: T1, TSPO; experiment: Compartmental modeling of dynamic PET data; type: in vivo; conditions: for VT ratio between tumor and normal brain: from VT values of Table 1; for K1/k2 / VT / k3/k4 (BPND): mean ± SEM, n = 7
TSPO [4] = target: T1, TSPO; conditions: mean ± SEM, n = 5, cited from earlier work
C6 glioma = experiment: In vivo uptake of [^18F]VUIIS1018A, 60-min dynamic PET in C6 glioma-bearing rats; parameters: species or system rat
In short: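 Male Wistar rats, 1.0 × 10^5 C6 glioma cells implanted stereotactically in right hemisphere 2 weeks before imaging; tumours confirmed by T2-weighted MRI at 4.7T. Venous and arterial catheters placed. 18F-labelled tracer 1.1 ± 0.3 mCi given via jugular catheter in microPET; 60-min listmode dynamic scan (32 frames), CT attenuation correction, 2D OSEM reconstruction. Tumour and contralateral brain VOIs gave time-activity curves.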

TSPO [5] = target: T1, TSPO; type: in vivo; conditions: blocking with [^19F]VUIIS1018A 10 mg/kg 5 min before tracer
In short: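 C6 glioma-bearing male Wistar rats, catheterised venous and arterial. Unlabelled (19F) analogue of tracer, 10 mg/kg, given 5 min before 18F tracer (1.1 ± 0.3 mCi, jugular catheter), then 60-min dynamic microPET with CT attenuation correction. Time-activity curves from tumour and contralateral brain VOIs. BPND maps by SRTM2, normal cerebrum as reference tissue. n = 3.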

SMILES: CCc1cc(CC)n2nc(-c3ccc(OCCF)cc3)c(CC(=O)N(CC)CC)c2n1 [VUIIS1008, 2-(5,7-diethyl-2-(4-(2-fluoroethoxy)phenyl)pyrazolo[1,5-a]pyrimidin-3-yl)-N,N-diethylacetamide]
fold enhancement in binding affinity compared to DPA-714 (TSPO [1]): 36 fold

SMILES: CCCCc1cc(C)nc2c(CC(=O)N(CC)CC)c(-c3ccc(OCCF)cc3)nn12 [VUIIS1018A]
fold enhancement in binding affinity compared with DPA-714 (TSPO [2]; ratio of IC50 values): ~700 fold
fold enhancement in binding affinity compared with VUIIS1008 (TSPO [2]; ratio of IC50 values): 20 fold
IC50 (TSPO [2]): 0.0162 nM

SMILES: CCCCc1cc(C)n2nc(-c3ccc(OCCF)cc3)c(CC(=O)N(CC)CC)c2n1 [VUIIS1018B]
fold lower binding affinity than VUIIS1018A (TSPO [2]; ratio of IC50 values): 6000 fold
IC50 (TSPO [2]): 100 nM

More lines, main results first:

VT ratio between tumor and normal brain (TSPO [3]): 6.0
SMILES: CCc1cc(CC)n2nc(-c3ccc(OCC[18F])cc3)c(CC(=O)N(CC)CC)c2n1 [[^18F]VUIIS1008, 2-(5,7-Diethyl-2-(4-(2-[^18?F]fluoroethoxy)phenyl)pyrazolo[1,5-a]pyrimidin-3-yl)-N,N-diethylacetamide]
K1/k2 (TSPO [4]; Brain): 0.855 ± 0.325
VT (TSPO [4]; Brain): 4.210 ± 1.612
k3/k4 (BPND) (TSPO [4]; Brain): 4.435 ± 1.387
k3/k4 (BPND) (TSPO [4]; Brain, listed as [^18 F]VUIIS1008): 4.43
K1/k2 (TSPO [4]; Tumor): 1.902 ± 0.816
VT (TSPO [4]; Tumor): 25.224 ± 10.035
k3/k4 (BPND) (TSPO [4]; Tumor): 12.63 and 12.634 ± 1.406

fold enhancement in binding affinity compared with DPA-714 (TSPO [2]; ratio of IC50 values): approximately 700 fold
fold enhancement in binding affinity compared with DPA-714 (TSPO [2]; ratio of IC50 values, listed as [^18 F]VUIIS1018A): 700 fold
K1/k2 (TSPO [3]; Brain): 0.311 ± 0.036
VT (TSPO [3]; Brain): 1.214 ± 0.190
k3/k4 (BPND) (TSPO [3]; Brain): 2.91 and 2.913 ± 0.456
K1/k2 (TSPO [3]; Tumor): 0.532 ± 0.130
VT (TSPO [3]; Tumor): 11.036 ± 3.731
k3/k4 (BPND) (TSPO [3]; Tumor): 23.10 and 23.097 ± 4.757
VT ratio between tumor and normal brain (TSPO [3]): 9.1
fold higher k3/k4 in tumor compared with healthy brain (TSPO [3]; from k3/k4 values of Table 1): 8 fold
circulating plasma radioactivity compared with the unblocked scenario (TSPO [5]): significantly elevated
effect of blocking dose on accumulation in the normal brain (TSPO [5]): insignificant effect
overall reduction in tumor PET signal (TSPO [5]; mean ± SD, n = 3): 48.3 ± 2.8%
SMILES: CCCCc1cc(C)nc2c(CC(=O)N(CC)CC)c(-c3ccc(OCC[18F])cc3)nn12 [[^18F]VUIIS1018A, 2-(7-Butyl-2-(4-(2-[^18F]Fluoroethoxy)phenyl)-5-Methylpyrazolo[1,5-a] Pyrimidin-3-yl)-N,N-Diethylacetamide]
accumulation in C6 gliomas (C6 glioma): robust accumulation
accumulation in normal brain (C6 glioma): negligible accumulation
